According to ChEMBL document CHEMBL1131202, “Alkyl esters of camptothecin and 9-nitrocamptothecin: synthesis, in vitro pharmacokinetics, toxicity, and antitumor activity” (1998):

Key:
Type in all cases: functional
[1] = In vitro determination of lactone level in human plasma after administration of compound at 0 hour
In short: (§1)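 Drug (500 ng, in methanol) added to 1 mL of human or mouse plasma and incubated at 37 °C. 100-µL aliquots taken at 0.5–6 h. Analysis by C-8 HPLC (30% acetonitrile/water/0.1% acetic acid) with fluorescence at 347/418 nm. Percent lactone: lactone/total drug for the parent; drug at each time relative to t = 0 for the ester.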

Mus musculus [2] = test: In vitro determination of lactone level in mouse plasma after administration of compound at 1 hour; in short: as §1
[3] = In vitro determination of lactone level in human plasma after administration of compound at 6 hour; in short: as §1
Mus musculus [4] = test: In vitro determination of lactone level in mouse plasma after administration of compound at 0 hour; in short: as §1
[5] = In vitro determination of lactone level in human plasma after administration of compound at 1 hour; in short: as §1
Mus musculus [6] = test: Change in the body weight of mice during the test time period after 34 days at a dose of 8 mg/kg
Mus musculus [7] = test: Change in the body weight of mice during the test time period after 56 days at a dose of 7 mg/kg
[8] = In vitro determination of lactone level in human plasma after administration of compound at 4 hour; in short: as §1
Mus musculus [9] = test: In vitro determination of lactone level in mouse plasma after administration of compound at 6 hour; in short: as §1
Mus musculus [10] = test: Change in the body weight of mice during the test time period after 41 days at a dose of 7 mg/kg
Mus musculus [11] = test: Change in the body weight of mice during the test time period after 27 days at a dose of 7 mg/kg
Mus musculus [12] = test: Change in the body weight of mice during the test time period after 41 days at a dose of 8 mg/kg
Mus musculus [13] = test: Change in the body weight of mice during the test time period after 27 days at a dose of 8 mg/kg
Mus musculus [14] = test: Change in the body weight of mice during the test time period after 56 days at a dose of 8 mg/kg
Mus musculus [15] = test: Change in the body weight of mice during the test time period after 21 days at a dose of 6 mg/kg
Mus musculus [16] = test: Change in the body weight of mice during the test time period after 48 days at a dose of 5 mg/kg
Mus musculus [17] = test: Change in the body weight of mice during the test time period after 41 days at a dose of 5 mg/kg
[18] = In vitro determination of lactone level in human plasma after administration of compound at 2 hour; in short: as §1
Mus musculus [19] = test: Change in the body weight of mice during the test time period after 56 days at a dose of 6 mg/kg
Mus musculus [20] = test: Change in the body weight of mice during the test time period after 21 days at a dose of 7 mg/kg
Mus musculus [21] = test: Change in the body weight of mice during the test time period after 27 days at a dose of 5 mg/kg
Mus musculus [22] = test: Change in the body weight of mice during the test time period after 21 days at a dose of 8 mg/kg
Mus musculus [23] = test: Change in the body weight of mice during the test time period after 48 days at a dose of 6 mg/kg
Mus musculus [24] = test: Change in the body weight of mice during the test time period after 34 days at a dose of 7 mg/kg
Mus musculus [25] = test: Change in the body weight of mice during the test time period after 21 days at a dose of 5 mg/kg
Mus musculus [26] = test: Change in the body weight of mice during the test time period after 34 days at a dose of 5 mg/kg
Mus musculus [27] = test: Change in the body weight of mice during the test time period after 41 days at a dose of 6 mg/kg
Mus musculus [28] = test: Change in the body weight of mice during the test time period after 27 days at a dose of 6 mg/kg
Mus musculus [29] = test: Change in the body weight of mice during the test time period after 34 days at a dose of 6 mg/kg
Mus musculus [30] = test: Change in the body weight of mice during the test time period after 48 days at a dose of 7 mg/kg
Mus musculus [31] = test: Change in the body weight of mice during the test time period after 56 days at a dose of 5 mg/kg
Mus musculus [32] = test: Change in the body weight of mice during the test time period after 48 days at a dose of 8 mg/kg
Mus musculus [33] = test: In vitro determination of lactone level in mouse plasma after administration of compound at 2 hour; in short: as §1
Mus musculus [34] = test: In vitro determination of tlactone level in mouse plasma after administration of compound at 0 hour
In short: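 Mouse plasma (1 mL) was spiked with 500 ng drug in methanol and incubated at 37 °C, with aliquots taken over time starting at t = 0 h. Percent lactone was derived by reverse-phase C-8 HPLC with fluorescence detection and peak-area integration. For parent camptothecins it was lactone/total drug; for esters it was drug at each time point/drug at t = 0 h.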

Mus musculus [35] = test: In vitro determination of lactone level in mouse plasma after administration of compound at 4 hour; in short: as §1

## CC[C@@]1(O)C(=O)OCc2c1cc1n(c2=O)Cc2cc3c([N+](=O)[O-])cccc3nc2-1 [RUBITECAN]
[1]
  Lactone: 100%
Mus musculus [2]
  Lactone: 30%
[3]
  Lactone: 0%
Mus musculus [4]
  Lactone: 100%
[5]
  Lactone: 7%

## CCC(=O)O[C@]1(CC)C(=O)OCc2c1cc1n(c2=O)Cc2cc3ccccc3nc2-1 [CAMPTOTHECIN-20-O-PROPIONATE]
Mus musculus [6]
  Body weight: 34 g
Mus musculus [7]
  Body weight: 31.5 g
[8]
  Lactone: 68%
[1]
  Lactone: 100%
Mus musculus [9]
  Lactone: 85%
Mus musculus [10]
  Body weight: 31.1 g
Mus musculus [11]
  Body weight: 31.7 g
Mus musculus [12]
  Body weight: 33.4 g
Mus musculus [13]
  Body weight: 34.1 g
Mus musculus [14]
  Body weight: 33.2 g
Mus musculus [15]
  Body weight: 32.9 g
Mus musculus [16]
  Body weight: 32.9 g
Mus musculus [17]
  Body weight: 33.5 g
Mus musculus [2]
  Lactone: 97.5%
[3]
  Lactone: 56%
[18]
  Lactone: 77%
Mus musculus [19]
  Body weight: 32.2 g
Mus musculus [20]
  Body weight: 30.8 g
Mus musculus [4]
  Lactone: 100%
Mus musculus [21]
  Body weight: 33.7 g
[5]
  Lactone: 86%
Mus musculus [22]
  Body weight: 32.9 g
Mus musculus [23]
  Body weight: 34 g
Mus musculus [24]
  Body weight: 30.6 g
Mus musculus [25]
  Body weight: 33 g
Mus musculus [26]
  Body weight: 34.4 g
Mus musculus [27]
  Body weight: 33.5 g
Mus musculus [28]
  Body weight: 33.4 g
Mus musculus [29]
  Body weight: 33.8 g
Mus musculus [30]
  Body weight: 31.6 g
Mus musculus [31]
  Body weight: 33.2 g
Mus musculus [32]
  Body weight: 33.9 g

## CC[C@@]1(O)C(=O)OCc2c1cc1n(c2=O)Cc2cc3ccccc3nc2-1 [CAMPTOTHECIN]
[8]
  Lactone: 0%
[1]
  Lactone: 100%
Mus musculus [33]
  Lactone: 35%
Mus musculus [9]
  Lactone: 18%
Mus musculus [34]
  Lactone: 100%
Mus musculus [2]
  Lactone: 42%
[3]
  Lactone: 0%
[18]
  Lactone: 0.5%
[5]
  Lactone: 12%
Mus musculus [35]
  Lactone: 18%

## CCC(=O)O[C@]1(CC)C(=O)OCc2c1cc1n(c2=O)Cc2cc3c([N+](=O)[O-])cccc3nc2-1
[1]
  Lactone: 100%
Mus musculus [9]
  Lactone: 84.3%
Mus musculus [2]
  Lactone: 97.7%
[3]
  Lactone: 64.4%
Mus musculus [4]
  Lactone: 100%
[5]
  Lactone: 93.7%
